Data reported in ChEMBL document CHEMBL1154919, “Synthesis and biological evaluation of 12-aminoacylphorboids” (J Nat Prod, 2010).
The source made the active and inactive calls. No cut-off for these calls is given here.

Assays:
[1] = target: T1, Prostaglandin G/H synthase 2 (Rattus norvegicus) (UniProt P35355); experiment: Inhibition of COX2 in LPS-stimulated rat microglia after 24 hrs by immunoblotting
T1 sequence (whole entry): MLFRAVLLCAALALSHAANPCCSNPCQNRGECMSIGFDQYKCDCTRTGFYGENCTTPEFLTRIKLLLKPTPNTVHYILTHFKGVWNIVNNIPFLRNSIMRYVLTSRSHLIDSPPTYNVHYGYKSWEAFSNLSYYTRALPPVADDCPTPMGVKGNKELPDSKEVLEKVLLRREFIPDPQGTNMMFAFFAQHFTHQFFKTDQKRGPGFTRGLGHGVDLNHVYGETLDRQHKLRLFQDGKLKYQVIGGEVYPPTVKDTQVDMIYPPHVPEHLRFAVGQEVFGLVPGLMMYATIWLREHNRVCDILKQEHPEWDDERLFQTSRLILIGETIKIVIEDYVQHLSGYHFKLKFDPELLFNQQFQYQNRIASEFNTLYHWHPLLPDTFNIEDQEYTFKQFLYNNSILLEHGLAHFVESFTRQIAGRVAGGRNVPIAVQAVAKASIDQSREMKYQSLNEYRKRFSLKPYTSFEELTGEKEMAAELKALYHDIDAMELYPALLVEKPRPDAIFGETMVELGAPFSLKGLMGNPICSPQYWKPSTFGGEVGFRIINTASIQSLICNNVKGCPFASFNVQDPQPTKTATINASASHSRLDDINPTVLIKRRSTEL

[2] = target: T1, Prostaglandin G/H synthase 2 (Rattus norvegicus); experiment: Inhibition of COX2 in LPS-stimulated rat microglia assessed as PGE2 release after 24 hrs by enzyme immunoassay
[3] = tested on: Human immunodeficiency virus 1; experiment: Activation of latent recombinant HIV1 LTR-GFP gene expression infected in human Jurkat LAT-GFP cells assessed as GFP level at 10 uM after 6 hrs by flow cytometry in presence of pan-PKC inhibitor G06983 pretreated for 30 mins; assay type: functional, organism-based
How it was run: (§1)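 Jurkat LAT-GFP cells (latent HIV-LTR-driven GFP clone) pretreated 30 min with PKC inhibitor (1 µM), then stimulated with compound at 10 µM for 6 h.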

[4] = tested on: Human immunodeficiency virus 1; experiment: Activation of latent recombinant HIV1 LTR-GFP gene expression infected in human Jurkat LAT-GFP cells assessed as GFP positive cells at 10 uM after 6 hrs by flow cytometry; assay type: functional, organism-based
How it was run: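 Jurkat-derived clone latently infected with recombinant virus carrying GFP under HIV-LTR promoter, exposed to compound for 6 h. Histograms shown are one of three independent experiments.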

[5] = tested on: Human immunodeficiency virus 1; experiment: Activation of latent recombinant HIV1 LTR-GFP gene expression infected in human Jurkat LAT-GFP cells assessed as GFP level at 10 uM after 6 hrs by flow cytometry in presence of PKCinhibitor G06976 pretreated for 30 mins; assay type: functional, organism-based; how it was run: as §1
[6] = target: Protein kinase C delta type (Homo sapiens) (UniProt Q05655); experiment: Activation of PKCdelta in human Jurkat cells assessed as enzyme phosphorylation at 1 uM after 15 mins by Western blotting; assay type: cell-based
How it was run: (§2)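 Jurkat LAT-GFP cells (10^6 cells/ml) exposed for 15 min to compound (increasing concentrations) or TPA 1 µM. Lysed in HEPES pH 8.0 buffer with 0.5% NP-40 and protease/phosphatase inhibitors. 30 µg protein run on 10% SDS-PAGE, blotted to nitrocellulose, probed with anti-phospho-PKCδ (Thr505) and anti-panPKC, ECL detection.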

[7] = target: Protein kinase C alpha type (Homo sapiens) (UniProt P17252); experiment: Activation of PKCalpha assessed as [32P] incorporation after 10 mins by scintillation counting
[8] = target: Protein kinase C delta type (Homo sapiens) (UniProt Q05655); experiment: Activation of PKCdelta assessed as [32P] incorporation after 10 mins by scintillation counting
[9] = target: Protein kinase C delta type (Homo sapiens) (UniProt Q05655); experiment: Activation of PKCdelta in human Jurkat cells assessed as enzyme phosphorylation after 15 mins by Western blotting; assay type: cell-based; how it was run: as §2
[10] = tested on: Human immunodeficiency virus 1; experiment: Activation of latent recombinant HIV1 LTR-GFP gene expression infected in human Jurkat LAT-GFP cells assessed as GFP positive cells after 6 hrs by flow cytometry relative to control; assay type: functional, organism-based
How it was run: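 Jurkat-derived clone latently carrying recombinant virus with GFP under the HIV-LTR promoter, stimulated with compound at the indicated concentrations for 6 h.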

Protein kinase C delta type (Homo sapiens), sequence (Q05655 whole entry, looked up): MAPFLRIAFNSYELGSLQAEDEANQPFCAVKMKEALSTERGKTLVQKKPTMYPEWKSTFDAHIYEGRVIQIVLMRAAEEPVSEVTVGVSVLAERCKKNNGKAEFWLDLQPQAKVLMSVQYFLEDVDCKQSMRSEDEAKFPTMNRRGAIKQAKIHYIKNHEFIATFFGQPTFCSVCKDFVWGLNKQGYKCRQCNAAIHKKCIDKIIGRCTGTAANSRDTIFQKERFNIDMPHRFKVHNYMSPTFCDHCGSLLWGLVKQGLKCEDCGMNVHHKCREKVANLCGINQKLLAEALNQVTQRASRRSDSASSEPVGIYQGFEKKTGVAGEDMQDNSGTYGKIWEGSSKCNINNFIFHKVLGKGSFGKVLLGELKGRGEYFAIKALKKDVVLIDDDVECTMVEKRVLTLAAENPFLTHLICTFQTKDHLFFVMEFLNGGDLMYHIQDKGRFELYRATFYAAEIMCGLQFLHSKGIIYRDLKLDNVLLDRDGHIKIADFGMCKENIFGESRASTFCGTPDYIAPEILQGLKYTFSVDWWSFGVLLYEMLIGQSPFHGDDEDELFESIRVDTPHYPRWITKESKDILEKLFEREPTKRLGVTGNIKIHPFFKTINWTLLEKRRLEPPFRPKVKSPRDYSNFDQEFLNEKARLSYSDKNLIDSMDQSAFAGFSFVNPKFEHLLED

`CC(=O)O[C@@]12[C@H](OC(=O)[C@@H](C(C)C)N(C)C)[C@@H](C)[C@]3(O)[C@@H]4C=C(C)C(=O)[C@@H]4CC(CO)=C[C@H]3[C@@H]1C2(C)C` was tested, and the inhibition [1] was “Active”, the Activity [2] was “inactive” and the Activity [3] was “Active”. For the same compound, the Activity [4] was “Active” and the Activity [5] was “Active”.
With `CC(=O)O[C@@]12[C@H](OC(=O)[C@H](N)C(C)C)[C@@H](C)[C@]3(O)[C@@H]4C=C(C)C(=O)[C@@H]4CC(CO)=C[C@H]3[C@@H]1C2(C)C` the Activity [4] was “inactive”.
For `CCCCCCCCCCCCCC(=O)O[C@@H]1[C@@H](C)[C@]2(O)[C@@H]3C=C(C)C(=O)[C@@]3(O)[C@H](O)C(CO)=C[C@H]2[C@@H]2C(C)(C)[C@]12OC(C)=O`, the Activity [6] was “Active”.
`CN[C@H](C(=O)O[C@@H]1[C@@H](C)[C@]2(O)[C@@H]3C=C(C)C(=O)[C@@H]3CC(CO)=C[C@H]2[C@@H]2C(C)(C)[C@]12OC(C)=O)C(C)C` was tested, and the Activity [4] was “inactive”.
With `CC(=O)O[C@@]12[C@H](OC(=O)[C@H](C(C)C)N(C)C)[C@@H](C)[C@]3(O)[C@@H]4C=C(C)C(=O)[C@@H]4CC(CO)=C[C@H]3[C@@H]1C2(C)C` the Activity [7] was “Dose-dependent effect”, the Activity [8] was “Dose-dependent effect” and the Activity [3] was “Active”. For the same compound, the Activity [9] was “Active”, the Activity [4] was “Active” and the Activity [5] was “Active”.
In the case of `CC(=O)O[C@@]12[C@H](OC(=O)CN(C)C)[C@@H](C)[C@]3(O)[C@@H]4C=C(C)C(=O)[C@@H]4CC(CO)=C[C@H]3[C@@H]1C2(C)C`, the Activity [7] is reported as “inactive”, the Activity [8] is reported as “inactive” and the Activity [4] is reported as “inactive”.
For `CC(=O)O[C@@]12[C@H](OC(=O)[C@@H](N)C(C)C)[C@@H](C)[C@]3(O)[C@@H]4C=C(C)C(=O)[C@@H]4CC(CO)=C[C@H]3[C@@H]1C2(C)C`, the Activity [4] was “inactive”.
With `CCCCCCCCCCCCCC(=O)O[C@@H]1[C@@H](C)[C@@]2(O)[C@@H](C=C(CO)C[C@]3(O)C(=O)C(C)=C[C@@H]23)[C@@H]2C(C)(C)[C@]12OC(C)=O` the Activity [10] was “Active”.
